45 compounds from ChEMBL document CHEMBL1955761, “Privileged scaffolds or promiscuous binders: a comparative study on rhodanines and related heterocycles in medicinal chemistry” (J Med Chem, 2012) can be followed below.

Activity calls are given as the source filed them.

For one experiment, the system named is Dengue virus. Put plainly: Inhibition of Dengue virus NS2B-NS3 protease using Abz-NleKRRS-3-(NO2)Y as substrate at 50 uM preincubated for 15 mins measured every sec for 15 mins by fluorimetric analysis.
The next experiment concerns the target Prothrombin (Bos taurus) (UniProt P00735). In words: Inhibition of bovine plasma thrombin using Boc-Val-Pro-Arg-AMC as substrate at 25 uM preincubated for 15 mins measured after 10 mins by fluorimetric assay. An outline of the steps:
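Purchased bovine plasma thrombin at 10 nM final, preincubated 15 min with 25 μM inhibitor; reaction started with 50 μM substrate. Buffer 50 mM Tris-HCl pH 7.5, 150 mM NaCl, 0.05% Tween 20. Triplicate, averaged.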

Experiment [1] deals with Escherichia coli. Put plainly: Inhibition of Escherichia coli MurA using PEP as substrate assessed as inorganic phosphate release at 25 uM preincubated for 10 mins measured after 60 mins […].
The subject of experiment [2] is Escherichia coli. In words: Inhibition of Escherichia coli MetAP at 10 uM after 15 mins by fluorescence analysis.

With `O=C1NC(=O)/C(=C/c2c(F)c(F)c(F)c(F)c2F)S1`, the inhibition in the experiment on Dengue virus worked out at 12%. The inhibition entry on Prothrombin (Bos taurus), with Escherichia coli [1] and with Escherichia coli [2] was “inactive” in each case.
On to `COc1ccc(/C=C2\SC(=S)NC2=O)cc1`, for which the figures for the inhibition in the experiment with Dengue virus and against Prothrombin (Bos taurus) were 42% and 16%, respectively. Also, the inhibition entry in the experiment on Escherichia coli [1] and with Escherichia coli [2] was “inactive” each time.
`CC(C)C[C@@H]1NC(=S)NC1=O`: the inhibition result in the experiment with Dengue virus, on Prothrombin (Bos taurus) and with Escherichia coli [2] was “inactive” each time. In addition, the inhibition with Escherichia coli [1] was 20%.
Consider `O=C1NC(=S)S/C1=C\c1cccc(O)c1`, for which the inhibition in the experiment with Dengue virus is 29%; against Prothrombin (Bos taurus), 15%; in the experiment on Escherichia coli [1] it was 58%; in the experiment with Escherichia coli [2] it was 12%.
In the same order, the values of `O=C1NC(=S)S/C1=C1/CCOc2ccccc21` are 44%, 18%, “inactive” and “inactive”.
As to `O=C1NC(=O)/C(=C/c2sccc2Cl)S1`, the inhibition with Dengue virus was found to be 23%; on Prothrombin (Bos taurus) it was 11%; in the experiment with Escherichia coli [1], 12%. In addition, the inhibition result in the experiment on Escherichia coli [2] is “inactive”.
For `CC(=O)N1C(=S)NC(=O)[C@@H]1CC(C)C`, in that order: “inactive”, “inactive”, “inactive” and 13%.
For `CC(=O)N1C(=S)NC(=O)[C@@H]1CCCCN`, in that order: “inactive”, “inactive”, 12% and “inactive”.
For `COc1ccc(/C=C/C=C2\SC(=O)NC2=O)cc1`, in that order: 18%, 11%, 13% and “inactive”.
As for `O=C1NC(=O)/C(=C/c2ccc(O)c(O)c2)N1`, the inhibition in the experiment with Dengue virus came to 37%; against Prothrombin (Bos taurus), 32%; in the experiment on Escherichia coli [1] it was 70%; with Escherichia coli [2] it was 100%.
For `O=C1NC(=S)N/C1=C\c1ccc([N+](=O)[O-])cc1`, in that order: 35%, 19%, 15% and 13%.
For `COc1ccccc1/C=C1\NC(=S)NC1=O`, in that order: 28%, 15%, 10% and 18%.
As for `O=C1NC(=S)N/C1=C\c1ccco1`, the inhibition with Dengue virus was found to be 46%; at Prothrombin (Bos taurus), 14%; with Escherichia coli [1] it was 22%. Further, the inhibition result with Escherichia coli [2] is “inactive”.
For `O=C1NC(=S)S/C1=C\c1ccc(O)cc1`, the inhibition worked out at 47% in the experiment on Dengue virus, 34% at Prothrombin (Bos taurus) and 24% in the experiment with Escherichia coli [1]. Also, in the experiment with Escherichia coli [2], the inhibition entry was “inactive”.
In the same order, the values of `O=C1NC(=O)/C(=C/c2sccc2Cl)N1` are “inactive”, “inactive”, “inactive” and “inactive”.
In the same order, the values of `C/C(=C1/NC(=S)NC1=O)c1ccc(F)cc1` are “inactive”, 23%, 29% and 18%.
In the same order, the values of `O=C1NC(=S)N[C@H]1Cc1ccccc1` are “inactive”, “inactive”, 17% and 12%.
Take `O=C1NC(=O)/C(=C/c2ccc(Cl)s2)N1`: the inhibition with Dengue virus came to 16%; against Prothrombin (Bos taurus), 25%; in the experiment on Escherichia coli [1], 38%. The inhibition result with Escherichia coli [2] was “inactive”.
For `O=C1NC(=S)N[C@@H]1Cc1ccccc1`, in that order: 14%, 12%, 11% and “inactive”.
In the same order, the values of `O=C1NC(=S)N/C1=C\c1ccc(Br)s1` are 46%, 17%, 75% and 10%.
For `O=C1NC(=O)/C(=C/c2cccc(O)c2)S1`, in that order: 18%, “inactive”, “inactive” and 11%.
For the compound `O=C1NC(=S)N[C@H]1Cc1c[nH]c2ccccc12`, the inhibition entry in the experiment with Dengue virus and at Prothrombin (Bos taurus) was “inactive” each time. Further, the inhibition turned out to be 11% in the experiment on Escherichia coli [1] and 13% in the experiment on Escherichia coli [2].
With `O=C1NC(=O)/C(=C/c2c[nH]c3ccccc23)N1`, the inhibition is 36% in the experiment with Dengue virus and 15% at Prothrombin (Bos taurus). For the same compound, the inhibition entry with Escherichia coli [1] and with Escherichia coli [2] was “inactive” throughout.
On to `C/C(=C1/SC(=S)NC1=O)c1cccs1`, for which the inhibition with Dengue virus stood at 45%; against Prothrombin (Bos taurus), 17%; with Escherichia coli [1], 11%. Also, in the experiment on Escherichia coli [2], the inhibition result was “inactive”.
For `O=C1NC(=O)/C(=C/c2sccc2Br)N1`, in that order: 13%, 16%, “inactive” and “inactive”.
With `O=C1NC(=S)N[C@H]1Cc1ccc(O)cc1`, the inhibition entry in the experiment on Dengue virus, on Prothrombin (Bos taurus), in the experiment with Escherichia coli [1] and in the experiment with Escherichia coli [2] was “inactive” each time.
For `O=C1NC(=S)S/C1=C\c1ccc2ccccc2c1`, the inhibition in the experiment with Dengue virus stood at 56%; against Prothrombin (Bos taurus), 28%; in the experiment with Escherichia coli [1], 15%; with Escherichia coli [2], 14%.
In the same order, the values of `O=C1NC(=O)/C(=C/c2ccc(Br)s2)S1` are “inactive”, 19%, 62% and 12%.
In the same order, the values of `N#Cc1ccc(/C=C2\NC(=S)NC2=O)cc1` are 37%, 11%, “inactive” and “inactive”.
`COc1cccc(/C=C2\NC(=S)NC2=O)c1`: the inhibition in the experiment on Dengue virus turned out to be 28%; against Prothrombin (Bos taurus), 15%; in the experiment on Escherichia coli [1], 10%; in the experiment on Escherichia coli [2], 18%.
For `CC(=O)N1C(=S)NC(=O)[C@@H]1CCC(N)=O`, in that order: “inactive”, “inactive”, “inactive” and 13%.
In the same order, the values of `C/C(=C1/SC(=S)NC1=O)c1ccc(F)cc1` are “inactive”, 20%, 69% and “inactive”.
For `O=C1NC(=S)S/C1=C\c1ccc(O)c(O)c1`, in that order: 50%, 35%, 89% and 65%.
Consider `CC(=O)N1C(=S)NC(=O)[C@@H]1Cc1ccc(O)cc1`, for which the inhibition result in the experiment on Dengue virus, at Prothrombin (Bos taurus), with Escherichia coli [1] and in the experiment with Escherichia coli [2] was “inactive” each time.
For the compound `Cn1cc(/C=C2\SC(=O)NC2=O)c2ccccc21`, the inhibition in the experiment with Dengue virus stood at 41%; against Prothrombin (Bos taurus), 25%. Further, the inhibition entry in the experiment on Escherichia coli [1] and with Escherichia coli [2] was “inactive” throughout.
Regarding `O=C1NC(=O)/C(=C/c2c(F)c(F)c(F)c(F)c2F)N1`, the inhibition with Dengue virus came out at 14%; on Prothrombin (Bos taurus), 18%; with Escherichia coli [1], 18%. Moreover, the inhibition result in the experiment on Escherichia coli [2] was “inactive”.
Take `O=C1NC(=O)/C(=C/c2sccc2Br)S1`: the inhibition entry in the experiment with Dengue virus and in the experiment on Escherichia coli [2] was “inactive” throughout. Moreover, the inhibition was determined as 18% against Prothrombin (Bos taurus) and 44% in the experiment on Escherichia coli [1].
Take `C/C(=C1/NC(=S)NC1=O)c1cccs1`: the inhibition in the experiment with Dengue virus amounted to 43%; on Prothrombin (Bos taurus), 20%; in the experiment with Escherichia coli [1] it was 50%; in the experiment on Escherichia coli [2] it was 42%.
Take `O=C1NC(=O)/C(=C/c2ccc(Br)s2)N1`: the inhibition with Dengue virus and against Prothrombin (Bos taurus) was 22% each time. For the same compound, the inhibition result in the experiment on Escherichia coli [1] and in the experiment with Escherichia coli [2] was “inactive” each time.
With `COc1cc(/C=C2\NC(=S)NC2=O)ccc1O`, the inhibition in the experiment with Dengue virus was found to be 38%; against Prothrombin (Bos taurus), 23%; in the experiment on Escherichia coli [1], 72%; in the experiment on Escherichia coli [2], 26%.
In the same order, the values of `CCCC/C=C/C1SC(=S)NC1=O` (stereo not given) are 18%, “inactive”, 10% and 17%.
For the compound `O=C1NC(=O)[C@@H](Cc2ccccc2)N1`, the inhibition result with Dengue virus, on Prothrombin (Bos taurus), with Escherichia coli [1] and in the experiment on Escherichia coli [2] was “inactive” each time.
Regarding `CCC/C=C/C1NC(=S)NC1=O` (stereo not given), the inhibition result in the experiment with Dengue virus is “inactive”. In addition, the inhibition stood at 14% against Prothrombin (Bos taurus), 77% with Escherichia coli [1] and 19% with Escherichia coli [2].
In the same order, the values of `C/C(=C1/NC(=S)NC1=O)c1ccc2ccccc2c1` are 33%, 10%, “inactive” and 15%.
In the same order, the values of `CCCCC/C=C1\NC(=S)NC1=O` are 18%, 16%, 17% and 27%.
